ChEMBL document CHEMBL2057145, “Development of novel antibacterial agents against methicillin-resistant Staphylococcus aureus” (Bioorg Med Chem, 2012)
In brackets after ≈: the same amount, converted by molar mass.

How the values were obtained:
[1] = Selectivity ratio of IC50 for human HT-29 cells to MIC for Staphylococcus aureus ATCC 29213; type: functional
Procedure, shortened: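 Ratio of HT-29 IC50 (MTT assay, 24 h exposure) to MIC against S. aureus ATCC 29213 (CLSI broth microdilution, 24 h, 37 °C).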

[2] = test system: Staphylococcus aureus; test: Antibacterial activity against Staphylococcus aureus ATCC 29213 after 24 hrs by broth microdilution method; type: functional; settings: ATCC 29213, 24 h
[3] = test system: HT-29; test: Antiproliferative activity against human HT-29 cells after 24 hrs by MTT assay; type: cell-based; settings: HT-29, 24 h
Procedure, shortened: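 HT-29 human colon adenocarcinoma cells seeded at 1 × 10⁴ cells/well in RPMI 1640 with 10% FBS and 10 µg/mL gentamicin, left overnight at 37 °C, 5% CO₂. Medium then replaced with medium holding test agents (final DMSO 0.1%; DMSO-only controls), at least 6 wells per condition, for 24 h. Viability read by MTT (0.5 mg/mL, 2 h, 37 °C), DMSO solubilization, absorbance 570 nm.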

[4] = test system: Staphylococcus epidermidis; test: Antibacterial activity against Staphylococcus epidermidis ATCC 35984 after 24 hrs by broth microdilution method; type: functional; settings: RP62A
[5] = test system: Staphylococcus epidermidis; test: Antibacterial activity against Staphylococcus epidermidis ATCC 12228 after 24 hrs by broth microdilution method; type: functional; settings: ATCC 12228, 24 h
[6] = test system: Staphylococcus lugdunensis; test: Antibacterial activity against Staphylococcus lugdunensis isolate NTUH after 24 hrs by broth microdilution method; type: functional
[7] = test system: Staphylococcus aureus; test: Antibacterial activity against methicillin-resistant Staphylococcus aureus ATCC 49476 after 24 hrs by broth microdilution method; settings: ATCC 49476, 24 h
[8] = test system: Staphylococcus aureus; test: Antibacterial activity against methicillin-resistant Staphylococcus aureus expressing […] subtype VT after 24 hrs by broth microdilution method; type: functional
Procedure, shortened: (§1)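 CLSI broth microdilution. Bacteria grown overnight on LB agar, suspended in PBS, then exposed to test agents at 0.25 to 64 µg/mL in triplicate. Incubation 37 °C for 24 h. MIC is the lowest concentration with no visible bacterial growth. DMSO stocks diluted in culture medium to a final DMSO of 0.1%.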

[9] = test system: Staphylococcus haemolyticus; test: Antibacterial activity against Staphylococcus haemolyticus ATCC 29970 after 24 hrs by broth microdilution method; type: functional; settings: ATCC 29970, 24 h
[10] = test system: Staphylococcus aureus; test: Antibacterial activity against Staphylococcus aureus ATCC 12598 after 24 hrs by broth microdilution method; type: functional; settings: ATCC 12598, 24 h
Procedure, shortened: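 CLSI broth microdilution. Incubation 37 °C for 24 h. MIC is the lowest concentration with no visible bacterial growth. DMSO stocks diluted in culture medium to a final DMSO of 0.1%.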

[11] = test system: Staphylococcus aureus; test: Antibacterial activity against methicillin-resistant Staphylococcus aureus ATCC 33592 after 24 hrs by broth microdilution method; type: functional; settings: ATCC 33592, 24 h; procedure, shortened: as §1
[12] = test system: Staphylococcus hominis; test: Antibacterial activity against Staphylococcus hominis ATCC 27844 after 24 hrs by broth microdilution method; type: functional; settings: ATCC 27844, 24 h
[13] = test system: Staphylococcus saprophyticus; test: Antibacterial activity against Staphylococcus saprophyticus ATCC 15305 after 24 hrs by broth microdilution method; type: functional; settings: ATCC 15305, 24 h
[14] = test system: Staphylococcus intermedius; test: Antibacterial activity against Staphylococcus intermedius ATCC 29663 after 24 hrs by broth microdilution method; type: functional; settings: ATCC 29663, 24 h

SMILES | Ratio [1] | MIC [2] [µg/mL] | IC50 [3] [µg/mL] | MIC [4] [µg/mL] | also measured
NCCC(=O)Nc1ccc(-n2nc(C(F)(F)F)cc2-c2ccc(-c3ccc(C(F)(F)F)cc3)cc2)cc1 | 1.1 | 4 (≈ 7.72 µM) | 4.2 (≈ 8.1 µM) | 4 (≈ 7.72 µM) | 
CC1(C)S[C@@H]2[C@H](NC(=O)[C@H](N)c3ccccc3)C(=O)N2[C@H]1C(=O)O [AMPICILLIN] |  | 8 (≈ 22.9 µM) |  | 64 (≈ 183 µM) | MIC [5]: 16 µg/mL (≈ 45.8 µM); MIC [6]: 32 µg/mL (≈ 91.6 µM); MIC [7]: 64 µg/mL (≈ 183 µM); MIC [8]: > 64 µg/mL; MIC [9]: 0.25 µg/mL (≈ 0.715 µM); MIC [10]: 0.25 µg/mL (≈ 0.715 µM); MIC [11]: > 64 µg/mL; MIC [12]: < 0.0625 µg/mL; MIC [13]: 0.5 µg/mL (≈ 1.43 µM); MIC [14]: 0.125 µg/mL (≈ 0.358 µM)
NCCCC[C@@H](N)C(=O)Nc1ccc(-n2nc(C(F)(F)F)cc2-c2ccc3c(c2)Nc2ccccc2S3)cc1 | 4.4 | 4 (≈ 7.24 µM) | 17.5 (≈ 31.7 µM) | 4 (≈ 7.24 µM) | 
NCCCC[C@H](N)C(=O)Nc1ccc(-n2nc(C(F)(F)F)cc2-c2ccc3c(c2)Nc2ccccc2S3)cc1 | 2.6 | 2 (≈ 3.62 µM) | 5.2 (≈ 9.41 µM) |  | 
NS(=O)(=O)c1ccc(-n2nc(C(F)(F)F)cc2-c2ccc(-c3ccc(Cl)cc3)cc2)cc1 | 3.1 | 4 (≈ 8.37 µM) | 12.5 (≈ 26.2 µM) | 8 (≈ 16.7 µM) | 
NCCCC[C@H](N)C(=O)Nc1ccc(-n2nc(C(F)(F)F)cc2-c2ccc(-c3ccc(C(F)(F)F)cc3)cc2)cc1 | 0.8 | 4 (≈ 6.95 µM) | 3.3 (≈ 5.73 µM) | 4 (≈ 6.95 µM) | 
NCCCC[C@@H](N)C(=O)Nc1ccc(-n2nc(C(F)(F)F)cc2-c2ccc3c(ccc4ccccc43)c2)cc1 | 0.8 | 4 (≈ 7.52 µM) |  | 4 (≈ 7.52 µM) | 
NS(=O)(=O)Nc1ccc(-n2nc(C(F)(F)F)cc2-c2ccc3ccccc3c2)cc1 | 19 | 1 (≈ 2.31 µM) |  |  | MIC [6]: 4 µg/mL (≈ 9.25 µM); MIC [14]: 2 µg/mL (≈ 4.63 µM)
NCC(=O)Nc1ccc(-n2nc(C(F)(F)F)cc2-c2ccc3c(c2)oc2ccccc23)cc1 | 1.6 | 4 (≈ 8.88 µM) | 6.5 (≈ 14.4 µM) | 4 (≈ 8.88 µM) | 
NS(=O)(=O)Nc1ccc(-n2nc(C(F)(F)F)cc2-c2ccc(-c3ccccc3)cc2)cc1 | 16 | 1 (≈ 2.18 µM) |  |  | MIC [6]: 2 µg/mL (≈ 4.36 µM); MIC [7]: 1 µg/mL (≈ 2.18 µM); MIC [8]: 1 µg/mL (≈ 2.18 µM); MIC [10]: 1 µg/mL (≈ 2.18 µM); MIC [11]: 1 µg/mL (≈ 2.18 µM); MIC [14]: 2 µg/mL (≈ 4.36 µM)
NCCC(=O)Nc1ccc(-n2nc(C(F)(F)F)cc2-c2ccc3c(c2)Nc2ccccc2S3)cc1 | 1.9 | 4 (≈ 8.07 µM) | 7.5 (≈ 15.1 µM) | 4 (≈ 8.07 µM) | 
NCCC(=O)Nc1ccc(-n2nc(C(F)(F)F)cc2-c2ccc3c(ccc4ccccc43)c2)cc1 | 1.5 | 4 (≈ 8.43 µM) | 6 (≈ 12.6 µM) | 4 (≈ 8.43 µM) | 
